These results are taken from ChEMBL document CHEMBL5154850, “A platform for the rapid synthesis of proteolysis targeting chimeras (Rapid-TAC) under miniaturized conditions” (Eur J Med Chem, 2022).

Experiment [1] addresses T1, von Hippel-Lindau disease tumor suppressor/Bromodomain-containing protein 4 (Homo sapiens, UniProt O60885+P40337). Put plainly: PROTAC activity at VHL/BRD4 in human MV4-11 cells assessed as induction of BRD4 degradation measured after 12 hrs by western blot analysis. Background: Immunoblotting shows a protein as a band on a membrane.
The target of experiment [2] is T1, von Hippel-Lindau disease tumor suppressor/Bromodomain-containing protein 4. Put plainly: PROTAC activity at VHL/BRD4 in human MV4-11 cells assessed as induction of BRD4 degradation at 3 to 100 nM measured after 12 hrs by western blot analysis. As to conditions: dose 3-100 nM.
Experiment [3] addresses T2, von Hippel-Lindau disease tumor suppressor/Androgen receptor (Homo sapiens, UniProt P10275+P40337). Put plainly: PROTAC activity at VHL/AR in human LNCaP cells assessed as induction of AR degradation at 1 to 10 uM measured after 16 hrs by western blot analysis. Particulars: dose 1-10 µM. Format: cell-based. Summed up: (§1)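 LNCaP cells kept in RPMI with 10% FBS, 1% HEPES, 1% sodium pyruvate and 1% penicillin/streptomycin at 37 °C, 5% CO2, then exposed to PROTACs for 16 h. Lysis in RIPA buffer with protease inhibitors and 1 mM PMSF. BCA-equalized protein run on 7.5% SDS-PAGE, blocked in 5% milk/TBS-T, anti-AR primary overnight at 4 °C, β-actin loading control, HRP secondary 1 h, chemiluminescent imaging.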
Target sequence in this assay (P10275 whole entry, looked up): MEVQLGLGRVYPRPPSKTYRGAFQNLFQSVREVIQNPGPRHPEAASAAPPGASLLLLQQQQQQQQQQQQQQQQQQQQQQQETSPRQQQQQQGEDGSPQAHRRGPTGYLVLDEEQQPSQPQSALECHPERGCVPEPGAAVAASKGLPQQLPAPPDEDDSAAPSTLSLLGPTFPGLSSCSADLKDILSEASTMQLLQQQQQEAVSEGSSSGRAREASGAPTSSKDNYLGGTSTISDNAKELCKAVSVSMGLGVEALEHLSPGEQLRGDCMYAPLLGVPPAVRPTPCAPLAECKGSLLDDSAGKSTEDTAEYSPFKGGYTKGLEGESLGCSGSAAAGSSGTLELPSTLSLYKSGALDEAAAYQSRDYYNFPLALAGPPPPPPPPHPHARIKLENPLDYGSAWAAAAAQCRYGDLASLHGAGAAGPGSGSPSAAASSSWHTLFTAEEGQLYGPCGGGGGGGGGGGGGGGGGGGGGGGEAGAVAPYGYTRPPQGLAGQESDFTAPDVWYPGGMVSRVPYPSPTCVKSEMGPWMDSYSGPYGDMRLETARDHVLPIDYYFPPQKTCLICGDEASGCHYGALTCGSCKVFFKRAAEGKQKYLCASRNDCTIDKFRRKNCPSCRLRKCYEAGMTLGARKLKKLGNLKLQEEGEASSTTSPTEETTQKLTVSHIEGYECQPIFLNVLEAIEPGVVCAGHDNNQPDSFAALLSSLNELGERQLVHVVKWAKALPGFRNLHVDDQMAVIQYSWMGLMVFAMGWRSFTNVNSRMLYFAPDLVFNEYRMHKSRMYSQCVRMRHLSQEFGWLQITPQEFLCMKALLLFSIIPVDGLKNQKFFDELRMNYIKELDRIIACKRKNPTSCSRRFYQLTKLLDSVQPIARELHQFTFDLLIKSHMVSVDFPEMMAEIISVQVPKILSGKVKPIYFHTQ
Target sequence in this assay (P40337 whole entry, looked up): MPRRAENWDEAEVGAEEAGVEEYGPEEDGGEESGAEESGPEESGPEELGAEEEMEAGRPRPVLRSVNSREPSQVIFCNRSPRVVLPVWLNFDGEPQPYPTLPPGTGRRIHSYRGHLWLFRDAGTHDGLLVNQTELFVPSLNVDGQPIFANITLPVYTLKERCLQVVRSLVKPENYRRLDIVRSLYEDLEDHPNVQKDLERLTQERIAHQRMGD

Experiment [4] has as its target T2, von Hippel-Lindau disease tumor suppressor/Androgen receptor. Put plainly: PROTAC activity at VHL/AR in human LNCaP cells assessed as induction of AR degradation measured after 16 hrs by western blot analysis. Format: cell-based. Summed up: as §1
Target sequence in this assay (P10275 whole entry): as the sequence (P10275 whole entry, looked up) above
Target sequence in this assay (P40337 whole entry): as the sequence (P40337 whole entry, looked up) above
For experiment [5] the target is unchanged. Briefly: PROTAC activity at VHL/AR in human LNCaP cells assessed as induction of AR degradation at 10 uM measured after 16 hrs by western blot analysis relative to control. Format: cell-based. An outline of the steps:
as §1
Target sequence in this assay (P10275 whole entry, looked up): as the sequence (P10275 whole entry, looked up) above
Target sequence in this assay (P40337 whole entry, looked up): as the sequence (P40337 whole entry, looked up) above

Experiment [6] shares this target. Briefly: PROTAC activity at VHL/AR in human LNCaP cells assessed as induction of AR degradation at 1 uM measured after 16 hrs by western blot analysis relative to control. Format: cell-based. Summed up:
as §1
Target sequence in this assay (P10275 whole entry, looked up): as the sequence (P10275 whole entry, looked up) above
Target sequence in this assay (P40337 whole entry, looked up): as the sequence (P40337 whole entry, looked up) above

Experiment [7] has the same target. Briefly: PROTAC activity at VHL/AR in human LNCaP cells assessed as induction of AR degradation at 0.01 to 1 uM measured after 16 hrs by western blot analysis. Format: cell-based. As to conditions: dose 0.1-10 µM, in the assay text read “0.1 to 10 uM” for “0.01 to 1 uM”. An outline of the steps: as §1
Target sequence in this assay (P10275 whole entry, looked up): as the sequence (P10275 whole entry, looked up) above
Target sequence in this assay (P40337 whole entry, looked up): as the sequence (P40337 whole entry, looked up) above
For experiment [8] the target is unchanged. Briefly: PROTAC activity at VHL/AR in human LNCaP cells assessed as reduction in AR level at 100 nM measured after 6 hrs by western blot analysis. Format: cell-based. Summed up:
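AR time-course blot in LNCaP cells (RPMI, 10% FBS, 37 °C, 5% CO2) with degrader at 100 nM over varied exposure times. Lysates in RIPA with protease inhibitors, equal protein by BCA, 7.5% SDS-PAGE, anti-AR overnight at 4 °C, β-actin loading reference, HRP detection.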
Target sequence in this assay (P10275 whole entry, looked up): as the sequence (P10275 whole entry, looked up) above
Target sequence in this assay (P40337 whole entry, looked up): as the sequence (P40337 whole entry, looked up) above

For experiment [9], the target named is T1, von Hippel-Lindau disease tumor suppressor/Bromodomain-containing protein 4. Put plainly: PROTAC activity at VHL/BRD4 in human MV4-11 cells assessed as induction of BRD4 degradation at 1 uM measured after 24 hrs by western blot analysis. Format: cell-based. An outline of the steps:
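MV-4-11 cells grown in IMDM with 10% FBS and 1% penicillin/streptomycin at 37 °C, 5% CO2. Library screen at 1 and 10 μM for 24 h; follow-up at 100, 30, 10 and 3 nM and dose response for 12 h. RIPA lysates, BCA-normalized, 7.5% SDS-PAGE, anti-BRD4 overnight at 4 °C, β-actin control, HRP-secondary chemiluminescence.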

The source made the active and inactive calls. The rule behind the calls is not given here.

T1 sequence (P40337 whole entry, looked up, other chains not shown): as the sequence (P40337 whole entry, looked up) above

In general, DC50 refers to the concentration at which degradation of the target reaches its halfway point. Regarding `Cc1ncsc1-c1ccc(CNC(=O)[C@@H]2C[C@@H](O)CN2C(=O)[C@@H](NC(=O)CCCCN2Cc3cc(NC(=O)C[C@@H]4N=C(c5ccc(Cl)cc5)c5c(sc(C)c5C)-n5c(C)nnc54)ccc3C2=O)C(C)(C)C)cc1`, the half-maximal degradation concentration (DC50) in experiment [1] came to 8.9 nM. In addition, the result in experiment [2] was Active.
Consider `Cc1ncsc1-c1ccc(CNC(=O)[C@@H]2C[C@@H](O)CN2C(=O)[C@@H](NC(=O)CCCCCCCCCCN2Cc3cc(C(=O)N[C@H]4C(C)(C)[C@H](Oc5ccc(C#N)c(Cl)c5)C4(C)C)ccc3C2=O)C(C)(C)C)cc1`, for which, in experiment [3], the result was Active.
For `Cc1ncsc1-c1ccc(CNC(=O)[C@@H]2C[C@@H](O)CN2C(=O)[C@@H](NC(=O)CCCCCCCN2Cc3ccc(C(=O)N[C@H]4C(C)(C)[C@H](Oc5ccc(C#N)c(Cl)c5)C4(C)C)cc3C2=O)C(C)(C)C)cc1`, the DC50 in experiment [4] was determined as 41.9 nM. Moreover, the Activity in experiment [5] is 40%; in experiment [6], 73%. Further, the outcome in [3], in [7] and in experiment [8] was Active.
As to `Cc1ncsc1-c1ccc(CNC(=O)[C@@H]2C[C@@H](O)CN2C(=O)[C@@H](NC(=O)CCCCN2Cc3cc(C(=O)N[C@H]4C(C)(C)[C@H](Oc5ccc(C#N)c(Cl)c5)C4(C)C)ccc3C2=O)C(C)(C)C)cc1`, the outcome in experiment [3] was Active.
Regarding `Cc1ncsc1-c1ccc(CNC(=O)[C@@H]2C[C@@H](O)CN2C(=O)[C@@H](NC(=O)CCCCCCCN2Cc3cc(C(=O)N[C@H]4C(C)(C)[C@H](Oc5ccc(C#N)c(Cl)c5)C4(C)C)ccc3C2=O)C(C)(C)C)cc1`, the outcome in experiment [7] was Active.
On the same count and under the same terms, next, `Cc1ncsc1-c1ccc(CNC(=O)[C@@H]2C[C@@H](O)CN2C(=O)[C@@H](NC(=O)CCCCCCCNC(=O)c2ccc(C(=O)N[C@H]3C(C)(C)[C@H](Oc4ccc(C#N)c(Cl)c4)C3(C)C)cc2)C(C)(C)C)cc1`: “Active”.
`CC1(C)[C@H](NC(=O)c2ccc3c(c2)CN(C2CCC(=O)NC2=O)C3=O)C(C)(C)[C@H]1Oc1ccc(C#N)c(Cl)c1` (some centres not stated): in experiment [3], the outcome was Active.
Same read-out and setting: next, `Cc1ncsc1-c1ccc(CNC(=O)[C@@H]2C[C@@H](O)CN2C(=O)[C@@H](NC(=O)COCCN2Cc3cc(C(=O)N[C@H]4C(C)(C)[C@H](Oc5ccc(C#N)c(Cl)c5)C4(C)C)ccc3C2=O)C(C)(C)C)cc1`: “Active”; `Cc1ncsc1-c1ccc(CNC(=O)[C@@H]2C[C@@H](O)CN2C(=O)[C@@H](NC(=O)COCCOCCOCCN2Cc3cc(C(=O)N[C@H]4C(C)(C)[C@H](Oc5ccc(C#N)c(Cl)c5)C4(C)C)ccc3C2=O)C(C)(C)C)cc1`: “Active”; `Cc1ncsc1-c1ccc(CNC(=O)[C@@H]2C[C@@H](O)CN2C(=O)[C@@H](NC(=O)COCCOCCN2Cc3cc(C(=O)N[C@H]4C(C)(C)[C@H](Oc5ccc(C#N)c(Cl)c5)C4(C)C)ccc3C2=O)C(C)(C)C)cc1`: “Active”.
Turning to `Cc1ncsc1-c1ccc(CNC(=O)[C@@H]2C[C@@H](O)CN2C(=O)[C@@H](NC(=O)CCCCN2Cc3ccc(NC(=O)C[C@@H]4N=C(c5ccc(Cl)cc5)c5c(sc(C)c5C)-n5c(C)nnc54)cc3C2=O)C(C)(C)C)cc1`, the result in [9] was Active.
Consider `Cc1ncsc1-c1ccc(CNC(=O)[C@@H]2C[C@@H](O)CN2C(=O)[C@@H](NC(=O)CCCCCCCCN2Cc3cc(C(=O)N[C@H]4C(C)(C)[C@H](Oc5ccc(C#N)c(Cl)c5)C4(C)C)ccc3C2=O)C(C)(C)C)cc1`, for which the outcome in experiment [3] was Active.
The same measure, in the same setting: with `Cc1ncsc1-c1ccc(CNC(=O)[C@@H]2C[C@@H](O)CN2C(=O)[C@@H](NC(=O)CCCCCCN2Cc3cc(C(=O)N[C@H]4C(C)(C)[C@H](Oc5ccc(C#N)c(Cl)c5)C4(C)C)ccc3C2=O)C(C)(C)C)cc1` the entry was “Active”; with `Cc1ncsc1-c1ccc(CNC(=O)[C@@H]2C[C@@H](O)CN2C(=O)[C@@H](NC(=O)CCN2Cc3cc(C(=O)N[C@H]4C(C)(C)[C@H](Oc5ccc(C#N)c(Cl)c5)C4(C)C)ccc3C2=O)C(C)(C)C)cc1`, “Active”; with `Cc1ncsc1-c1ccc(CNC(=O)[C@@H]2C[C@@H](O)CN2C(=O)[C@@H](NC(=O)COCCOCCOCCOCCN2Cc3cc(C(=O)N[C@H]4C(C)(C)[C@H](Oc5ccc(C#N)c(Cl)c5)C4(C)C)ccc3C2=O)C(C)(C)C)cc1`, “Active”.
Same read-out and setting: with `Cc1ncsc1-c1ccc(CNC(=O)[C@@H]2C[C@@H](O)CN2C(=O)[C@@H](NC(=O)CCCCCN2Cc3cc(C(=O)N[C@H]4C(C)(C)[C@H](Oc5ccc(C#N)c(Cl)c5)C4(C)C)ccc3C2=O)C(C)(C)C)cc1` the entry was “Active”.
